The text below walks through data of ChEMBL document CHEMBL4680269, “N-benzylpiperidinol derivatives as novel USP7 inhibitors: Structure-activity relationships and X-ray crystallographic studies” (Eur J Med Chem, 2020).

SMILES strings stand for the structures. Active and inactive are the calls of the source. The calls are words filed in the database; no cut-off is given here. A value given as a limit tells only on which side of the number the result lay.

One may read the IC50 as the concentration at which inhibition is half-maximal.

The test system of one test is LNCaP. The experiment in a line: Antiproliferative activity against human LNCaP cells assessed as reduction in cell viability incubated for 6 days by cell-titer glo assay. The class given is functional, cell-based. The following applies: 144 h. The method, boiled down:
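LNCaP seeded at 2500 cells/well in 96-well plates, treated 24 h later with a range of compound concentrations for 6 days. Viability by CellTiter-Glo; IC50 from curve fitting.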

The target of test [1] is T1, Ubiquitin carboxyl-terminal hydrolase isozyme L5 (Homo sapiens) (UniProt Q9Y5K5).
T1 sequence (whole entry): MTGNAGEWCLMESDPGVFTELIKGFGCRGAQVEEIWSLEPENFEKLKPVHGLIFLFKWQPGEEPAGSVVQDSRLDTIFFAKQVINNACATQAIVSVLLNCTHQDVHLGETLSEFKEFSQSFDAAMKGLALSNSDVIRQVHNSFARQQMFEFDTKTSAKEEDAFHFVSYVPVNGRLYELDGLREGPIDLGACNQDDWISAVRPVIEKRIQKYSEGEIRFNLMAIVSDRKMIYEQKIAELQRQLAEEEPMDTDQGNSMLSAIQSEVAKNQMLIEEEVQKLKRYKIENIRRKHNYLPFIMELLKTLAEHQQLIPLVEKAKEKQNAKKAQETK
Kind of test: Inhibition of UCH-L5 (unknown origin) at 20 uM.

The next test has as its system NB-4. The experiment in a line: Antiproliferative activity against human NB-4 cells assessed as reduction in cell viability incubated for 3 days by cell-titer glo assay. The test is classed as functional, cell-based. The following applies: NB-4, 72 h. The method, boiled down:
(§1)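 Cells seeded in 96-well plates (RS4;11 5000 cells/well; HCT-116, Huh7, K562, NB4 2000 cells/well), dosed after 24 h with a range of compound concentrations for 3 days. Viability read by CellTiter-Glo luminescence; IC50 from curve fitting.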

For the next test, the system named is HCT-116. Kind of test: Antiproliferative activity against human HCT-116 cells assessed as reduction in cell viability incubated for 3 days by cell-titer glo assay. The test is classed as functional, cell-based. The following applies: HCT-116, 72 h. The method, boiled down: as §1
Test [2] concerns the target T2, Ubiquitin carboxyl-terminal hydrolase 2 (Homo sapiens) (UniProt O75604).
T2 sequence (whole entry): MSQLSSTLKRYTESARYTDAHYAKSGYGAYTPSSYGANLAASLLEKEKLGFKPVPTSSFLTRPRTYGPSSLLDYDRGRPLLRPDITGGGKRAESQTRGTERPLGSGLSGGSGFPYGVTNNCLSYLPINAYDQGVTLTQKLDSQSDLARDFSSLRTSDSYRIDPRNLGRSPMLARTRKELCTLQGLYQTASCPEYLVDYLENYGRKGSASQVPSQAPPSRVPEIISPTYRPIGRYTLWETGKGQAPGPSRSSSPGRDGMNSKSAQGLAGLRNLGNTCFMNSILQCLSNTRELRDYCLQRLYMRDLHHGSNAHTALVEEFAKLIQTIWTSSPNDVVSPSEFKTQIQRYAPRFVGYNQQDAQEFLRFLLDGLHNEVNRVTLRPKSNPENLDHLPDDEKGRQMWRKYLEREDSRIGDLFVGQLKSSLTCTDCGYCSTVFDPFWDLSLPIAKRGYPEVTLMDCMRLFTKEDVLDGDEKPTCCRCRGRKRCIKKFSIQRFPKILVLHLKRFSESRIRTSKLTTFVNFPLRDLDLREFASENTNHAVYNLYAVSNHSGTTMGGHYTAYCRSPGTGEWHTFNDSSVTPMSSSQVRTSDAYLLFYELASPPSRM
The experiment in a line: Inhibition of USP2 (unknown origin) at 20 uM.

Test [3] concerns the target T3, Ubiquitin carboxyl-terminal hydrolase 25 (Homo sapiens) (UniProt Q9UHP3).
T3 sequence (whole entry): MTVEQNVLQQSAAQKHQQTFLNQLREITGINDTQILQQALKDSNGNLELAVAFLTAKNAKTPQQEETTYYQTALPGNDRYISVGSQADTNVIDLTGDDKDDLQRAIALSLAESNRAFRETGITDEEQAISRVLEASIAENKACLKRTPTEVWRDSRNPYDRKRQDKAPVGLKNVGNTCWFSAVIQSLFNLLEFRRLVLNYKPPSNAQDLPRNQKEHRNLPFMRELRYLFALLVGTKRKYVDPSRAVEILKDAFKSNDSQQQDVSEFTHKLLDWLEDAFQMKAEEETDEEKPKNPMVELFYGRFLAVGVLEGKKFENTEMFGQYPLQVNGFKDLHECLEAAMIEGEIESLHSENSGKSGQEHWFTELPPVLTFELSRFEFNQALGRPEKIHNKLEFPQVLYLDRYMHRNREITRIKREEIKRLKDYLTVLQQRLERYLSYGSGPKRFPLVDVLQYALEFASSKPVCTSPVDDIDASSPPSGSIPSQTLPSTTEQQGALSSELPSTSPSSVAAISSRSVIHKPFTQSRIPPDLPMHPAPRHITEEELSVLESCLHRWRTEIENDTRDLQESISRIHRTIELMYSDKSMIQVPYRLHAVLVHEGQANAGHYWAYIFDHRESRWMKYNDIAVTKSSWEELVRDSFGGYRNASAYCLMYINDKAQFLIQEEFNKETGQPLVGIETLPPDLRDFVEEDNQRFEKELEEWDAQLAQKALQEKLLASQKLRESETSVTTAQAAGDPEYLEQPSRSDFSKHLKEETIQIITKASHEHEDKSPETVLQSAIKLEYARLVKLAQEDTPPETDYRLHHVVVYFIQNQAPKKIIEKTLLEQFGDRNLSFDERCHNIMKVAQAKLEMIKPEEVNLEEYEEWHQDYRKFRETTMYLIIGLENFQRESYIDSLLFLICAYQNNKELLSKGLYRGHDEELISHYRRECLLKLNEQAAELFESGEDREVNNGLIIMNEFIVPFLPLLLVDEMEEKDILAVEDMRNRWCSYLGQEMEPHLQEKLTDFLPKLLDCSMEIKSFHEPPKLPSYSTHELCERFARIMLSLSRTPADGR
The experiment in a line: Inhibition of USP25 (unknown origin) at 20 uM.

The target in test [4] is Ubiquitin carboxyl-terminal hydrolase 11 (Homo sapiens) (UniProt P51784). The experiment in a line: Inhibition of USP11 (unknown origin) at 20 uM.
Chain of Ubiquitin carboxyl-terminal hydrolase 11 (Homo sapiens) (P51784 whole entry): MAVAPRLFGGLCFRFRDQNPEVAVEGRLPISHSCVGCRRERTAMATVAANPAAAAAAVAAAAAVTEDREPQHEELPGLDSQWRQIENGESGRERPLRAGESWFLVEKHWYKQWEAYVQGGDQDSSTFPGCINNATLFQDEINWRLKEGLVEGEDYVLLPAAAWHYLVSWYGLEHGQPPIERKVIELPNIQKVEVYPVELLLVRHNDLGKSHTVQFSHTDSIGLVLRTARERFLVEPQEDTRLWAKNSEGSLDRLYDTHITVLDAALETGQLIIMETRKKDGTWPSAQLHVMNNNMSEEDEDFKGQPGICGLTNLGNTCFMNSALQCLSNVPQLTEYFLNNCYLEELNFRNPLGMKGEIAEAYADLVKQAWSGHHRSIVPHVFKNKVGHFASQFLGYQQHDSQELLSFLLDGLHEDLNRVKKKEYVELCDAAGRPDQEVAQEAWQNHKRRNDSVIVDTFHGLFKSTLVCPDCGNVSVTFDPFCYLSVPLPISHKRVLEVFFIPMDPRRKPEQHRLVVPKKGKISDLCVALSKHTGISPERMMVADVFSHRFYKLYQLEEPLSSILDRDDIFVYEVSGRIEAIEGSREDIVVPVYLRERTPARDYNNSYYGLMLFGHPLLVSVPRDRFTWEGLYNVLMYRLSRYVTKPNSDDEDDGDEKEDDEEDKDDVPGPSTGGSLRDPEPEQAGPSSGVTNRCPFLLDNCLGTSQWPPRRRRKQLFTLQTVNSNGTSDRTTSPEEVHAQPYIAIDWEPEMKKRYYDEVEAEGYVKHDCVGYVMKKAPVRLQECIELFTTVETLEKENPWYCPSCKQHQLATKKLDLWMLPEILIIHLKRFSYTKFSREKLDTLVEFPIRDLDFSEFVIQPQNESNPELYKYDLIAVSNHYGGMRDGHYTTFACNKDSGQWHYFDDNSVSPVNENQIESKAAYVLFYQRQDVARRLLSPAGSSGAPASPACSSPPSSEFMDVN
The next test deals with Huh-7. The experiment in a line: Antiproliferative activity against human HuH-7 cells assessed as reduction in cell viability incubated for 3 days by cell-titer glo assay. The following applies: Huh-7, 72 h. The test is classed as functional, cell-based. The method, boiled down: as §1
The target in test [5] is T4, Ubiquitin carboxyl-terminal hydrolase 28 (Homo sapiens) (UniProt Q96RU2).
T4 sequence (whole entry): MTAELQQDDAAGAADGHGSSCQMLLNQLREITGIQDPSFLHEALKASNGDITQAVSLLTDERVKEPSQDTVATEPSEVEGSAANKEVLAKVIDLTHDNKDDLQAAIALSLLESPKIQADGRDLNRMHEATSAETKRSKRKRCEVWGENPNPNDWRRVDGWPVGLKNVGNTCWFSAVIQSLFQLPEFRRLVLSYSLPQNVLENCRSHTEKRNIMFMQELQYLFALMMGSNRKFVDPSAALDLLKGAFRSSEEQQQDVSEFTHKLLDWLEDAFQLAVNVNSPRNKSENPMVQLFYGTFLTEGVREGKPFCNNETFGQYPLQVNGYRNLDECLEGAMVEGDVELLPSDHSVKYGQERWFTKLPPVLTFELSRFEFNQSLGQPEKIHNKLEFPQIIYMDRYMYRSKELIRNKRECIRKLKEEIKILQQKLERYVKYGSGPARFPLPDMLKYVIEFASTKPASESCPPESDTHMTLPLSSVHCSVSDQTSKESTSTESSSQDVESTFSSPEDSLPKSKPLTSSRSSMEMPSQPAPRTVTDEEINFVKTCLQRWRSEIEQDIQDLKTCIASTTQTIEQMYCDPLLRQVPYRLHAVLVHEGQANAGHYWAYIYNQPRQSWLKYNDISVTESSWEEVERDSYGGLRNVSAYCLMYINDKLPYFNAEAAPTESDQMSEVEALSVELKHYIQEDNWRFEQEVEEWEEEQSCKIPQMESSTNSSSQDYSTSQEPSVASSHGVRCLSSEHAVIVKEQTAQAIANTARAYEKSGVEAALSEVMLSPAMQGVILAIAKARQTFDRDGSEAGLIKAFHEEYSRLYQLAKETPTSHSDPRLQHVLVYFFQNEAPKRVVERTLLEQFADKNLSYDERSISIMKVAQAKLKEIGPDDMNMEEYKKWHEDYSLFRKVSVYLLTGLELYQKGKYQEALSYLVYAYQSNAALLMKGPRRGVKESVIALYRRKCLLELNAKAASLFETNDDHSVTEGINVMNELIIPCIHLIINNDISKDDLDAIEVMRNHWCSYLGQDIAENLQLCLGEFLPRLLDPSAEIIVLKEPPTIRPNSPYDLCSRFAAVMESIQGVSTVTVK
Kind of test: Inhibition of USP28 (unknown origin) at 20 uM.

Test [6] has as its target Ubiquitin carboxyl-terminal hydrolase isozyme L1 (Homo sapiens) (UniProt P09936). Kind of test: Inhibition of UCH-L1 (unknown origin) at 20 uM.
The next test deals with RS4-11. Kind of test: Antiproliferative activity against human RS4-11 cells assessed as reduction in cell viability incubated for 3 days by cell-titer glo assay. The test is classed as functional, cell-based. Conditions: RS4-11, 72 h. The method, boiled down: as §1
A short description of test [7]: Antiproliferative activity against human K562 cells assessed as reduction in cell viability incubated for 3 days by cell-titer glo assay. The following applies: K562, 72 h. The class given is functional, cell-based. The method, boiled down: as §1

Chain of Ubiquitin carboxyl-terminal hydrolase isozyme L1 (Homo sapiens) (P09936 whole entry, looked up): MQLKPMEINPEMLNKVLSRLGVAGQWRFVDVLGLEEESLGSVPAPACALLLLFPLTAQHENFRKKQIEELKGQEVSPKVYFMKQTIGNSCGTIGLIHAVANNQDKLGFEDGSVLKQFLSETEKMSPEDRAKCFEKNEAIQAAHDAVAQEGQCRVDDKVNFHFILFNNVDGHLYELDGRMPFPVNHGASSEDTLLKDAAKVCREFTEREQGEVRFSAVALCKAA

Turning to `C[C@H](CC(=O)N1CCC(O)(Cn2cnc3c(-c4ccc(CN)cc4)n(C)nc3c2=O)CC1)c1ccccc1`, the IC50 was 0.0201 µM in the test on LNCaP; greater than 50 µM in the test on NB-4; greater than 50 µM with HCT-116; 10.7 µM in the test with Huh-7; 0.0069 µM with RS4-11; 24.1 µM in test [7]. Moreover, the inhibition result in [1], in test [2], in [3], in test [4], in test [5] and in [6] was “inactive” each time.
